ChEMBL document CHEMBL4513216, “Probing the Open Global Health Chemical Diversity Library for Multistage-Active Starting Points for Next-Generation Antimalarials” (ACS Infect Dis, 2020)

Assay: Toxicity liver stage against HepG2, at 10uM
Assay type: cell-based
Set-up: test concentration 10 uM, cell line HepG2-A16-CD81EGFP
Conditions: human, HepG2-A16-CD81EGFP cells; read-out: INHIBITION
How it was run: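 Uninfected HepG2-A16-CD81EGFP cells, 3 × 10^3 per well, 1536-well, plated on prespotted compound at 10 μM final, parasite-free screening media added to match infected plates; puromycin 10 μM positive, DMSO 0.5% negative; run in parallel with 48 h PbLuc assay at 37 °C, 5% CO2; viability by CellTiter-Glo luminescence, normalized to controls.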

SMILES	cytotoxicity at 10 µM
CCC1(CC)Cc2ccccc2-c2nc(NCCCO)[nH]c(=O)c21	10.2%
CC(C)(C)c1coc([C@@H]2COCCN2Cc2c[nH]cn2)n1	1.21%
Cc1ccc(-c2nn(C)c(C(=O)O)c2Br)cc1	-49.7%
Cc1nn(C2CCCC2)c2c1C(c1ccc3c(c1)OCO3)SCC(=O)N2 (stereo unspecified)	-1.52%
CC(C)c1nc2cc(NC(=O)c3n[nH]c4c3CCC4)ccc2n1C	-5.37%
O=C([C@@H]1CCO[C@@H]2CCN(CC3CC3)C[C@H]21)N1CCCCO1	6.59%
Cc1nc(-c2ccc(Cl)cc2)n(CC(=O)NC(C)C)c(=O)c1CCO	-8.88%
CCn1ncc2c1C(COC)CN(Cc1ccsc1)C2 (stereo unspecified)	-7.47%
Nc1nnnn1NCc1cccc(Cl)c1Cl	11.5%
CCn1cc(NS(=O)(=O)c2ccc(Br)s2)c(C(N)=O)n1	2.3%
CCc1noc(C2CCCCN2C(=O)c2nnc3ccccc3n2)n1 (stereo unspecified)	0.795%
CCN1CCN(S(=O)(=O)c2cc(Cl)c(Cl)cc2C)CC1	2.28%
c1cnc(N2CCCC(c3csc(Nc4cnccn4)n3)C2)nc1 (stereo unspecified)	8.33%
C[C@]1(O)CN(Cc2ncc[nH]2)CC[C@@H]1Oc1cccc(F)c1	-6.8%
COc1ccc(NCC2(O)CCNCC2)cc1OC	6.2%
COC(=O)CC(NC(=O)c1cccc(N2CCCC2=O)c1)c1cccs1 (stereo unspecified)	-51.4%
CC(C)NC(=O)c1cnc(Sc2nccn2C)c(Cl)c1	-41.4%
Cc1cc(C(=O)N(C)S(=O)(=O)C(C)C)ccc1F	-54.3%
CCc1ccc2c(c1)C(CCNC(=O)c1sccc1C)C(=O)N2 (stereo unspecified)	-52.3%
NC(=O)N1CCCCCC1C1CCN(c2nccc(C(F)(F)F)n2)CC1 (stereo unspecified)	4.82%
C1=C(CNC2CCc3ncnn3C2)COc2ccccc21 (stereo unspecified)	-2.28%
CN(C)S(=O)(=O)N(Cc1cscn1)c1ccccc1	-3.91%
CCc1nnc(C(C)N2CCN(CCC(C)(C)C)CC2)o1 (stereo unspecified)	6.61%

SMILES	cytotoxicity at 10 µM
O=C(C1CCCN(c2nc3ccccc3cc2CO)C1)N1CCCC1 (stereo unspecified)	-47.5%
CCCn1nc2c(cc1=O)CN(Cc1nc(-c3ccoc3)no1)CC2	8.64%
Cc1ccc(C2CN(C(=O)NCc3nnc4ccccn34)CCO2)o1 (stereo unspecified)	5.62%
Cc1nn(C)c(C)c1C(=O)NC(C)CC(=O)c1cccs1 (stereo unspecified)	-5.08%
CCN1CCN(C2CCN(C(C(N)=O)c3ccccc3)CC2)C1=O (stereo unspecified)	-10.3%
Cc1nccn1-c1ccc(C(C)NCCc2ccccn2)cc1 (stereo unspecified)	10.4%
O=C(CN1CCCC1c1nc(Cc2ccc(F)cc2)no1)NC1CC1 (stereo unspecified)	20.6%
CCOC(=O)NCCC(=O)NCc1ccc(Oc2ccc(F)cc2)nc1	-18.9%
Cc1cn2c(n1)CCC(NS(=O)(=O)c1cc(C)sc1C)C2 (stereo unspecified)	2.74%
O=C(NCCC1=CCCCC1)NC1CCCc2c1cnn2CCO (stereo unspecified)	-6.95%
CCN(CC1CN(CC2CCC2)CCO1)c1cccnn1 (stereo unspecified)	2.82%
O=C(NCc1ccccc1CN1CCOCC1)c1ccc(Br)cc1F	12.3%
CC(C#N)CSc1ccccc1NCC(=O)NC(=O)NC(C)(C)C (stereo unspecified)	11.7%
CC(C)(C)c1ccc(C2(C(=O)NCCS(C)(=O)=O)CC2)cc1	2.91%
CCC(Nc1cccc(Oc2ccccn2)c1)C(N)=O (stereo unspecified)	9.55%
CC(NC(=O)c1cccc[n+]1[O-])c1ccc2c(c1)CCC(=O)N2 (stereo unspecified)	45.2%
CN1CCN(c2ccnc3c(F)cc(Br)cc23)CC1	27.2%
FC(F)(F)Cn1cc(NCc2cscn2)cn1	-8.51%
CCOC1CCN(C(=O)c2csc(S(N)(=O)=O)c2)CC1	-11.4%
Cc1noc(C)c1CC(=O)NCC(CC(C)C)N1CCOCC1 (stereo unspecified)	-40.6%
CCOc1cccc(CCNC(=O)Cc2ccn[nH]2)n1	-27.2%
Cc1cccc(COc2ccc(NC(=O)C(C)NC(N)=O)c(C)c2)c1 (stereo unspecified)	-28%
CS(=O)(=O)c1cccc(OCC(=O)N2CCCC2c2ccc[nH]2)c1 (stereo unspecified)	3.92%

SMILES	cytotoxicity at 10 µM
CCN(CC)S(=O)(=O)N(Cc1ccccn1)Cc1ccccc1C	16.9%
O=C(NCc1ncc(-c2ccccc2)o1)NC1CCC(O)CC1 (stereo unspecified)	-41.8%
CN(CCC#N)C(=O)Cn1nnnc1C(C)(C)C	-46.3%
c1csc(C(CNCc2cccc3c2OCO3)N2CCOCC2)c1 (stereo unspecified)	-44.4%
CN(Cc1nnc(-c2ccco2)o1)C(C(N)=O)c1cccc(F)c1 (stereo unspecified)	16.7%
Cc1ccc(-c2nc(CN(Cc3ccco3)C3CCS(=O)(=O)C3)cs2)o1 (stereo unspecified)	10.3%
Cc1csc(C2(NCc3nc(-c4ccco4)no3)CCCC2)n1	3.18%
Cc1c(C(C)NC(=O)Nc2ccccc2F)cnn1C (stereo unspecified)	-45.2%
Cc1cc(CNc2ccnn2C)ccc1-n1cncn1	-43.2%
CC(C)c1noc(CS(=O)(=O)CC(=O)NCCOc2ccccc2)n1	-10%
CCc1noc(CN(C)Cc2ccc(N3CCCCC3)cc2)n1	-5.88%
Cc1noc(C)c1CN1C[C@@H]2COC[C@H](C(=O)N3CCCO3)[C@@H]2C1	-66.6%
CN1C(=O)CC(c2cnn(C)c2)C12CCN(C(=O)c1cscn1)CC2 (stereo unspecified)	-76.6%
Cc1[nH]c2ccccc2c1-c1ccnc(NCCN2CCCCC2)n1	-1.36%
CC(C)c1nccc(CN2CCCC(O)(CN3CCCC3)C2)n1 (stereo unspecified)	-0.413%
CN(CCn1ccc2ccccc21)C(=O)Cc1nnn[nH]1	-8.93%
Cc1ccc(-n2nc(C)c3c2NC(=O)CC3c2cnc(N)s2)cc1 (stereo unspecified)	5.56%
CC(=O)c1cnc(N(C)Cc2cnc3ccccc3n2)nc1C	2.4%
Cc1ccc(S(=O)(=O)N2CCC(Cn3cc(C(C)(C)N)nn3)CC2)s1	6.74%
CCc1nnc(CN(C)C(=O)CN2CC(c3ccccc3)CC2=O)o1 (stereo unspecified)	-2.96%
CCN(CC)C(=O)[C@@H]1C[C@@H](N)CN1c1nc(N(C)C)nc(C)c1C	-24.4%
CCC[C@H]1CN(Cc2ccc(N(C)C)nc2)C[C@@H]1NC(=O)CCOC	15.5%
COc1ccccc1OC1CCN(C(=O)C2CCCN(C)C2)CC1 (stereo unspecified)	-53.5%

SMILES	cytotoxicity at 10 µM
CC(C)CN(Cc1ccsc1)C(=O)CCCn1cncn1	-47.9%
CCC(=O)N1CCN(C(=O)Nc2cccc(F)c2)[C@H]2CS(=O)(=O)C[C@H]21	-46.8%
O=C(c1csc(-c2ccc(C(F)(F)F)cc2)n1)N1CCCNCC1	6.24%
COc1ccc(CN(Cc2ccsc2)CC2CCCO2)cn1 (stereo unspecified)	-6.16%
COc1cccc(CNC(=O)C(C)n2ccnc2C(C)C)c1OC (stereo unspecified)	-1.68%
CCCN(Cc1cnc2ccccc2n1)Cc1ccccc1OC	-40.1%
COC1CCCN(Cc2cc(O)c3cc(C)cc(C)c3n2)C1 (stereo unspecified)	3.54%
Cc1cc(C)nc(CN(C)C(=O)C(c2cccnc2)N2CCCC2)c1 (stereo unspecified)	-45.4%
NCCN1CCC(c2nnc(Cn3ccnc3)n2C2CC2)CC1	-3.07%
CNc1ncc(CN(C)c2ncnc3onc(C)c23)cn1	-16.8%
CC(=O)NCc1cccc(-n2ccnc2-c2cccc(C(=O)O)c2)c1	-2.29%
Cc1nc(N)nc(C)c1CC(=O)NCc1ccc2nonc2c1	5.6%
CC(C)c1ncc(-c2cc(C3CCC3)nc(N)c2C#N)cn1	-16.1%
O=C(c1ccc(Br)o1)N1CCN(Cc2ccc(F)cc2)CC1	9.08%
COc1ccc(C2CCCN2S(=O)(=O)c2cc(F)ccc2F)cc1 (stereo unspecified)	0.585%
Cc1noc(C)c1-c1n[nH]c2c1CN(S(=O)(=O)c1cccs1)CC2	-12.1%
Cn1cc(C2CCCN2C(=O)CCCc2ccccn2)cn1 (stereo unspecified)	-0.222%
COc1cc(S(=O)(=O)N2CCc3cc(Br)ccc32)cc(C(=O)O)c1OC	-15.9%
CCc1nc(C2CCCN2C(=O)c2ccc3c(c2)nnn3C)no1 (stereo unspecified)	-4.35%
CC(C)c1n[nH]c(C2CN(C(=O)Cn3ccccc3=O)CCO2)n1 (stereo unspecified)	-0.924%
CCc1nc(C2CCCN2CCCc2nc3ccccc3o2)no1 (stereo unspecified)	-7.92%
Cc1nnc(NC(=O)CN2CCc3nn(C)c(=O)cc3C2)s1	-6.18%
O=C(COCCc1ccccc1)N1CCCC(n2cccn2)C1 (stereo unspecified)	-3.42%

SMILES	cytotoxicity at 10 µM
CC(NC(=O)Cn1cccn1)c1ccc2c(c1)OCCCO2 (stereo unspecified)	-2.55%
CC(=O)Nc1nc(CN2CCCC2Cn2cncn2)cs1 (stereo unspecified)	0.222%
Cc1ccc(-c2noc(CN3CCOC(CN(C)C)C3)n2)cc1F (stereo unspecified)	-5.48%
c1ccc(OC2CCCC2)c(CNC2CCc3ncnn3C2)c1 (stereo unspecified)	-5.43%
CCn1cnnc1C1CCN(C(=O)c2cc3c(s2)CCC3)CC1	-8.93%
CCc1nnc2n1CCN(C(=O)c1ccc(-c3ccco3)nc1C)C2	-7.23%
Clc1snnc1CN1CCCC(Cn2cncn2)C1 (stereo unspecified)	-7.67%
CO[C@H]1CCN(Cc2cccs2)[C@@H]2CN(Cc3ccncc3)C[C@H]12	2.31%
Cn1ccnc1CN1CCC2(CC1)COC2	6.81%
NC(CC1CCCC1)c1ccccc1 (stereo unspecified)	5.76%
COCCNC(=O)C1CN(Cc2csc(C)n2)Cc2ccnn2C1 (stereo unspecified)	-74.2%
CC(C)NC(=O)[C@H]1C[C@H]2OCC[C@H]2N(Cc2ccc3ccccc3n2)C1	-56.3%
c1cc(-c2ccc3c(c2)CCC32CCN(c3nncs3)CC2)ccn1	20.4%
COCC(=O)N1CCC2(CC1)CN(c1ccccn1)CCO2	-71.2%
O=S(=O)(C1CC1)N1CCc2onc(COc3ccccn3)c2C1	-4.38%
O=C(NCCc1cccs1)[C@H]1CO[C@H]2CCN(C3CCC3)C[C@H]2C1	-116%
Cc1ccc(N2CCC3(CN(Cc4cccs4)CCC3(F)F)C2)nn1 (stereo unspecified)	8.39%
COc1cc(C2c3c(n[nH]c3C)N=C3COC(=O)C32)cc(Br)c1O (stereo unspecified)	75.4%
CC(C)CCN1C[C@@H]2C[C@H](C(=O)NCC(C)C)[C@H](C1)O2	5.9%
